Laboratory results reported in ChEMBL document CHEMBL1828552, “Synthesis and studies of novel 2-(4-cyano-3-trifluoromethylphenyl amino)-4-(quinoline-4-yloxy)-6-(piperazinyl/piperidinyl)-s-triazines as potential antimicrobial, antimycobacterial and anticancer agents” (2011).
In brackets after ≈: the same amount, converted by molar mass.

tested on: DU-145; test: Cytotoxicity against […] human DU145 cells after 48 hrs by SRB assay; assay type: functional; conditions: DU-145, 48 h
Summary of the method: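 SRB assay in DU-145 cells grown in RPMI 1640 with 10% FBS and 2 mM L-glutamine. Cells were plated and held 24 h before addition of four 10-fold concentrations. After 48 h, cells were TCA-fixed, stained with 0.4% SRB and read at 540 nm. GI50, TGI and LC50 were derived against time-zero and control wells; each value is the mean of three experiments.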

Row | SMILES | GI50 | LC50 (concentration giving 50% net cell kill relative to time zero) | TGI
1 | COc1ccc(CN2CCN(c3nc(Nc4ccc(C#N)c(C(F)(F)F)c4)nc(Oc4ccnc5ccccc45)n3)CC2)c(OC)c1OC | > 100 µM | > 100 µM | > 100 µM

tested on: Pseudomonas aeruginosa; test: Antibacterial activity against 10^5 CFU/mL Pseudomonas aeruginosa MTCC 741 after 24 hrs by disc diffusion technique; assay type: functional; conditions: not given
Summary of the method: (§1)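 Disc diffusion on Mueller–Hinton agar poured 5 mm deep. The surface was swabbed with a 10⁵ CFU/mL […] suspension. Filter-paper discs 6.25 mm in diameter were soaked in compound in DMSO and placed on the agar. Plates were incubated 24 h at 37 ± 1 °C, and the inhibition zone was measured in mm. A DMSO disc served as blank.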

Row | SMILES | inhibition zone (IZ)
2 | COc1ccc(CN2CCN(c3nc(Nc4ccc(C#N)c(C(F)(F)F)c4)nc(Oc4ccnc5ccccc45)n3)CC2)c(OC)c1OC | 26 mm

tested on: Klebsiella pneumoniae; test: Antibacterial activity against 10^5 CFU/mL Klebsiella pneumoniae MTCC 109 after 24 hrs by disc diffusion technique; assay type: functional; conditions: not given; summary of the method: as §1

Row | SMILES | inhibition zone (IZ)
3 | COc1ccc(CN2CCN(c3nc(Nc4ccc(C#N)c(C(F)(F)F)c4)nc(Oc4ccnc5ccccc45)n3)CC2)c(OC)c1OC | 23 mm

tested on: Salmonella typhi; test: Antibacterial activity against 10^5 CFU/mL Salmonella typhi MTCC 733 after 24 hrs by disc diffusion technique; assay type: functional, Salmonella enterica subsp. enterica serovar Typhi; conditions: not given
Summary of the method: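 Disc diffusion. Mueller-Hinton agar autoclaved 120 °C 30 min, poured 5 mm deep. Surface swabbed with 10⁵ CFU/mL suspension […]. 6.25 mm filter-paper discs soaked in compound in DMSO; DMSO-only disc as blank. Incubated 37 ± 1 °C, 24 h for bacteria or 48 h for fungi. Ciprofloxacin and ketoconazole discs as reference drugs. Inhibition zone measured in mm.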

Row | SMILES | inhibition zone (IZ)
4 | COc1ccc(CN2CCN(c3nc(Nc4ccc(C#N)c(C(F)(F)F)c4)nc(Oc4ccnc5ccccc45)n3)CC2)c(OC)c1OC | 26 mm

tested on: Mycobacterium tuberculosis; test: Antimycobacterial activity against 10^4 to 10^7 CFU/mL Mycobacterium tuberculosis H37Rv at 6.25 ug/ml by BACTEC MGIT method; assay type: functional; conditions: not given
Summary of the method: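 Primary screen at 6.25 in the BACTEC MGIT system: modified Middlebrook 7H9 broth tubes with compound, seeded with 10⁴-10⁷ CFU/mL H37Rv plus 0.1 mL egg-based L.J. medium. Incubated at 37 ± 1 °C and read daily from day 2 under UV light against positive and uninoculated controls.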

Row | SMILES | inhibition at 6.25 µg/mL
5 | COc1ccc(CN2CCN(c3nc(Nc4ccc(C#N)c(C(F)(F)F)c4)nc(Oc4ccnc5ccccc45)n3)CC2)c(OC)c1OC | 99%

tested on: Staphylococcus aureus; test: Antibacterial activity against 10^5 CFU/mL Staphylococcus aureus MTCC 96 after 24 hrs by disc diffusion technique; assay type: functional; conditions: not given; summary of the method: as §1

Row | SMILES | inhibition zone (IZ)
6 | COc1ccc(CN2CCN(c3nc(Nc4ccc(C#N)c(C(F)(F)F)c4)nc(Oc4ccnc5ccccc45)n3)CC2)c(OC)c1OC | 28 mm

tested on: Candida albicans; test: Antifungal activity against 10^5 CFU/mL Candida albicans MTCC 183 after 48 hrs by disc diffusion technique; assay type: functional; conditions: not given

Row | SMILES | inhibition zone (IZ)
7 | COc1ccc(CN2CCN(c3nc(Nc4ccc(C#N)c(C(F)(F)F)c4)nc(Oc4ccnc5ccccc45)n3)CC2)c(OC)c1OC | 25 mm

tested on: Escherichia coli; test: Antibacterial activity against 10^5 CFU/mL Escherichia coli MTCC 739 after 24 hrs by agar streak dilution method; assay type: functional; conditions: MTCC 739, 24 h
Summary of the method: (§2)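 Agar streak dilution. Stock 100 µg/mL in DMSO; graded amounts were mixed into molten nutrient agar and poured at 4–5 mm depth. Plates carried serial dilutions over […]. About 10⁵ CFU/mL of each bacterium was applied, and plates were incubated at 37 ± 1 °C for 24 h. MIC was read from the dilution series.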

Row | SMILES | MIC
8 | COc1ccc(CN2CCN(c3nc(Nc4ccc(C#N)c(C(F)(F)F)c4)nc(Oc4ccnc5ccccc45)n3)CC2)c(OC)c1OC | 12.5 µg/mL (≈ 18.6 µM)

tested on: Bacillus cereus; test: Antibacterial activity against 10^5 CFU/mL Bacillus cereus MTCC 619 after 24 hrs by disc diffusion technique; assay type: functional; conditions: not given; summary of the method: as §1

Row | SMILES | inhibition zone (IZ)
9 | COc1ccc(CN2CCN(c3nc(Nc4ccc(C#N)c(C(F)(F)F)c4)nc(Oc4ccnc5ccccc45)n3)CC2)c(OC)c1OC | 26 mm

tested on: Candida albicans; test: Antifungal activity against 10^5 CFU/mL Candida albicans MTCC 183 after 48 hrs by agar streak dilution method; assay type: functional; conditions: MTCC 183, 48 h
Summary of the method: (§3)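 Agar streak dilution for fungi. Stock 100 µg/mL in DMSO; graded amounts were mixed into molten Sabouraud dextrose agar and poured at 4–5 mm depth. Serial dilutions ran over […]. About 10⁵ CFU/mL inoculum was applied, with incubation at 37 ± 1 °C for 48 h. MIC was read from the dilution series.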

Row | SMILES | MIC
10 | COc1ccc(CN2CCN(c3nc(Nc4ccc(C#N)c(C(F)(F)F)c4)nc(Oc4ccnc5ccccc45)n3)CC2)c(OC)c1OC | 25 µg/mL (≈ 37.2 µM)

tested on: Escherichia coli; test: Antibacterial activity against 10^5 CFU/mL Escherichia coli MTCC 739 after 24 hrs by disc diffusion technique; assay type: functional; conditions: not given; summary of the method: as §1

Row | SMILES | inhibition zone (IZ)
11 | COc1ccc(CN2CCN(c3nc(Nc4ccc(C#N)c(C(F)(F)F)c4)nc(Oc4ccnc5ccccc45)n3)CC2)c(OC)c1OC | 26 mm

tested on: Bacillus cereus; test: Antibacterial activity against 10^5 CFU/mL Bacillus cereus MTCC 619 after 24 hrs by agar streak dilution method; assay type: functional; conditions: MTCC 619, 24 h; summary of the method: as §2

Row | SMILES | MIC
12 | COc1ccc(CN2CCN(c3nc(Nc4ccc(C#N)c(C(F)(F)F)c4)nc(Oc4ccnc5ccccc45)n3)CC2)c(OC)c1OC | 6.25 µg/mL (≈ 9.29 µM)

tested on: Shigella flexneri; test: Antibacterial activity against 10^5 CFU/mL Shigella flexneri MTCC 1457 after 24 hrs by disc diffusion technique; assay type: functional; conditions: not given; summary of the method: as §1

Row | SMILES | inhibition zone (IZ)
13 | COc1ccc(CN2CCN(c3nc(Nc4ccc(C#N)c(C(F)(F)F)c4)nc(Oc4ccnc5ccccc45)n3)CC2)c(OC)c1OC | 25 mm

tested on: Pseudomonas aeruginosa; test: Antibacterial activity against 10^5 CFU/mL Pseudomonas aeruginosa MTCC 741 after 24 hrs by agar streak dilution method; assay type: functional; conditions: MTCC 741, 24 h; summary of the method: as §2

Row | SMILES | MIC
14 | COc1ccc(CN2CCN(c3nc(Nc4ccc(C#N)c(C(F)(F)F)c4)nc(Oc4ccnc5ccccc45)n3)CC2)c(OC)c1OC | 6.25 µg/mL (≈ 9.29 µM)

tested on: Proteus vulgaris; test: Antibacterial activity against 10^5 CFU/mL Proteus vulgaris MTCC 1771 after 24 hrs by agar streak dilution method; assay type: functional; conditions: MTCC 1771, 24 h; summary of the method: as §2

Row | SMILES | MIC
15 | COc1ccc(CN2CCN(c3nc(Nc4ccc(C#N)c(C(F)(F)F)c4)nc(Oc4ccnc5ccccc45)n3)CC2)c(OC)c1OC | 6.25 µg/mL (≈ 9.29 µM)

tested on: Aspergillus niger; test: Antifungal activity against 10^5 CFU/mL Aspergillus niger MTCC 282 after 48 hrs by disc diffusion technique; assay type: functional; conditions: not given

Row | SMILES | inhibition zone (IZ)
16 | COc1ccc(CN2CCN(c3nc(Nc4ccc(C#N)c(C(F)(F)F)c4)nc(Oc4ccnc5ccccc45)n3)CC2)c(OC)c1OC | 27 mm

tested on: Aspergillus fumigatus; test: Antifungal activity against 10^5 CFU/mL Aspergillus fumigatus MTCC 343 after 48 hrs by disc diffusion technique; assay type: functional; conditions: not given

Row | SMILES | inhibition zone (IZ)
17 | COc1ccc(CN2CCN(c3nc(Nc4ccc(C#N)c(C(F)(F)F)c4)nc(Oc4ccnc5ccccc45)n3)CC2)c(OC)c1OC | 27 mm

tested on: Aspergillus clavatus; test: Antifungal activity against 10^5 CFU/mL Aspergillus clavatus MTCC 1323 after 48 hrs by agar streak dilution method; assay type: functional; conditions: MTCC 1323, 48 h; summary of the method: as §3

Row | SMILES | MIC
18 | COc1ccc(CN2CCN(c3nc(Nc4ccc(C#N)c(C(F)(F)F)c4)nc(Oc4ccnc5ccccc45)n3)CC2)c(OC)c1OC | 12.5 µg/mL (≈ 18.6 µM)

tested on: Proteus vulgaris; test: Antibacterial activity against 10^5 CFU/mL Proteus vulgaris MTCC 1771 after 24 hrs by disc diffusion technique; assay type: functional; conditions: not given; summary of the method: as §1

Row | SMILES | inhibition zone (IZ)
19 | COc1ccc(CN2CCN(c3nc(Nc4ccc(C#N)c(C(F)(F)F)c4)nc(Oc4ccnc5ccccc45)n3)CC2)c(OC)c1OC | 26 mm

tested on: Aspergillus clavatus; test: Antifungal activity against 10^5 CFU/mL Aspergillus clavatus MTCC 1323 after 48 hrs by disc diffusion technique; assay type: functional; conditions: not given

Row | SMILES | inhibition zone (IZ)
20 | COc1ccc(CN2CCN(c3nc(Nc4ccc(C#N)c(C(F)(F)F)c4)nc(Oc4ccnc5ccccc45)n3)CC2)c(OC)c1OC | 28 mm

tested on: Shigella flexneri; test: Antibacterial activity against 10^5 CFU/mL Shigella flexneri MTCC 1457 after 24 hrs by agar streak dilution method; assay type: functional; conditions: MTCC 1457, 24 h; summary of the method: as §2

Row | SMILES | MIC
21 | COc1ccc(CN2CCN(c3nc(Nc4ccc(C#N)c(C(F)(F)F)c4)nc(Oc4ccnc5ccccc45)n3)CC2)c(OC)c1OC | 12.5 µg/mL (≈ 18.6 µM)

tested on: Klebsiella pneumoniae; test: Antibacterial activity against 10^5 CFU/mL Klebsiella pneumoniae MTCC 109 after 24 hrs by agar streak dilution method; assay type: functional; conditions: MTCC 109, 24 h; summary of the method: as §2

Row | SMILES | MIC
22 | COc1ccc(CN2CCN(c3nc(Nc4ccc(C#N)c(C(F)(F)F)c4)nc(Oc4ccnc5ccccc45)n3)CC2)c(OC)c1OC | 12.5 µg/mL (≈ 18.6 µM)

tested on: Aspergillus niger; test: Antifungal activity against 10^5 CFU/mL Aspergillus niger MTCC 282 after 48 hrs by agar streak dilution method; assay type: functional; conditions: MTCC 282, 48 h; summary of the method: as §3

Row | SMILES | MIC
23 | COc1ccc(CN2CCN(c3nc(Nc4ccc(C#N)c(C(F)(F)F)c4)nc(Oc4ccnc5ccccc45)n3)CC2)c(OC)c1OC | 12.5 µg/mL (≈ 18.6 µM)

tested on: Staphylococcus aureus; test: Antibacterial activity against 10^5 CFU/mL Staphylococcus aureus MTCC 96 after 24 hrs by agar streak dilution method; assay type: functional; conditions: MTCC 96, 24 h; summary of the method: as §2

Row | SMILES | MIC
24 | COc1ccc(CN2CCN(c3nc(Nc4ccc(C#N)c(C(F)(F)F)c4)nc(Oc4ccnc5ccccc45)n3)CC2)c(OC)c1OC | 6.25 µg/mL (≈ 9.29 µM)

tested on: Aspergillus fumigatus; test: Antifungal activity against 10^5 CFU/mL Aspergillus fumigatus MTCC 343 after 48 hrs by agar streak dilution method; assay type: functional; conditions: MTCC 343, 48 h; summary of the method: as §3

Row | SMILES | MIC
25 | COc1ccc(CN2CCN(c3nc(Nc4ccc(C#N)c(C(F)(F)F)c4)nc(Oc4ccnc5ccccc45)n3)CC2)c(OC)c1OC | 25 µg/mL (≈ 37.2 µM)

tested on: Salmonella typhi; test: Antibacterial activity against 10^5 CFU/mL Salmonella typhi MTCC 733 after 24 hrs by agar streak dilution method; assay type: functional, Salmonella enterica subsp. enterica serovar Typhi; conditions: Salmonella enterica, MTCC 733, 24 h

Row | SMILES | MIC
26 | COc1ccc(CN2CCN(c3nc(Nc4ccc(C#N)c(C(F)(F)F)c4)nc(Oc4ccnc5ccccc45)n3)CC2)c(OC)c1OC | 12.5 µg/mL (≈ 18.6 µM)
